# Reference: ChEMBL document CHEMBL3351780, “Novel hybrids of metronidazole and quinolones: synthesis, bioactive evaluation, cytotoxicity, preliminary antimicrobial mechanism and effect of metal ions on their transportation by human serum albumin” (Eur J Med Chem, 2014)
# Tests used:
# Type in all cases: functional
# [1] = test system: Bacillus spizizenii; test: Antibacterial activity against Bacillus subtilis ATCC 6633 by two-fold serial dilution method
# Outline: (§1)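 Standard two-fold serial dilution in 96-well microtest plates following NCCLS. Top dilutions printed as 32, 16, 8, 4, 2, 1, 0.5 ug/mL. Wells inoculated and held at 37 °C for 24 h. Growth judged visually and by spectrophotometer, in triplicate. MIC is the lowest concentration giving complete growth inhibition.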
# [2] = Antibacterial activity against Eberthella typhosa by two-fold serial dilution method
# Outline: (§2)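 MIC read as the lowest concentration giving complete growth inhibition. Two-fold serial dilutions were made in 96-well plates following NCCLS, giving a series down to 0.5 µg/mL (…32, 16, 8, 4, 2, 1, 0.5). Plates were inoculated and incubated at 37 °C for 24 h. A DMSO-with-inoculum control without drug was included. Growth was monitored visually and spectrophotometrically, in triplicate.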
# [3] = test system: Pichia norvegensis; test: Antifungal activity against Candida mycoderma after 24 hrs by microbroth dilution method
# [4] = test system: Micrococcus luteus; test: Antibacterial activity against Micrococcus luteus by two-fold serial dilution method; outline: as §1
# [5] = test system: Staphylococcus aureus; test: Antibacterial activity against methicillin-resistant Staphylococcus aureus N315 by two-fold serial dilution method; outline: as §2
# [6] = test system: Staphylococcus aureus; test: Antibacterial activity against Staphylococcus aureus ATCC 25923 by two-fold serial dilution method; outline: as §1
# [7] = test system: Pseudomonas aeruginosa; test: Antibacterial activity against Pseudomonas aeruginosa by two-fold serial dilution method; outline: as §1
# [8] = test system: Escherichia coli; test: Antibacterial activity against Escherichia coli DH52 by two-fold serial dilution method; outline: as §1
# [9] = test system: Shigella dysenteriae; test: Antibacterial activity against Shigella dysenteriae by two-fold serial dilution method; outline: as §2
# [10] = test system: Cyberlindnera jadinii; test: Antifungal activity against Candida utilis after 24 hrs by microbroth dilution method; details: Williopsis jadinii
# Outline: (§3)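 Spore suspension prepared in sterile distilled water from one-day-old cultures on Sabouraud agar, final 1-5 x 10^3 spores/mL. Compounds were serially diluted in RPMI 1640 to give eleven dilutions. Incubation at 35 °C for 24 h. Growth read visually and spectrophotometrically, in triplicate. MIC is the lowest concentration with complete inhibition.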
# [11] = test system: Saccharomyces cerevisiae; test: Antifungal activity against Saccharomyces cerevisiae after 24 hrs by microbroth dilution method; outline: as §3
# [12] = test system: Candida albicans; test: Antifungal activity against Candida albicans ATCC 76615 after 24 hrs by microbroth dilution method; details: ATCC 76615, 24 h; outline: as §3
# [13] = test system: Streptococcus pneumoniae; test: Antibacterial activity against Streptococcus pneumoniae by two-fold serial dilution method; outline: as §1
Compound,MIC [1] [mg/L],MIC [2] [mg/L],MIC [3] [mg/L],MIC [4] [mg/L],MIC [5] [mg/L],MIC [6] [mg/L],MIC [7] [mg/L],MIC [8] [mg/L],MIC [9] [mg/L],MIC [10] [mg/L],MIC [11] [mg/L],MIC [12] [mg/L],MIC [13] [mg/L]
CCOC(=O)c1cn(CC2CO2)c2ccc(C)cc2c1=O (racemic),64,2,8,,,,,,,,,,
CCOC(=O)c1cn(CC(O)Cn2cnc([N+](=O)[O-])c2)c2cc(C(F)(F)F)ccc2c1=O (racemic),4,64,32,8,4,8,64,128,16,16,16,16,
O=C(O)c1cn(CC(O)Cn2cnc([N+](=O)[O-])c2)c2cc(Cl)c(F)cc2c1=O (configuration not stated),8,2,128,8,8,16,4,32,16,256,64,128,16
O=C(O)c1cn(CC(O)Cn2cnc([N+](=O)[O-])c2)c2c(F)cccc2c1=O (configuration not stated),4,32,128,4,4,16,8,4,8,512,64,128,32
CCOC(=O)c1cn(CC(O)Cn2c([N+](=O)[O-])cnc2C)c2cc(Cl)c(F)cc2c1=O (racemic),8,8,128,128,4,64,32,64,16,256,16,128,
CCOC(=O)c1cn(CC(O)Cn2c([N+](=O)[O-])cnc2C)c2c(F)cccc2c1=O (racemic),16,4,128,8,8,32,16,16,8,512,256,128,
CCOC(=O)c1cn(CC2CO2)c2cc(Cl)c(F)cc2c1=O (racemic),128,8,1,64,8,128,32,64,128,512,4,64,
CCOC(=O)c1cn(CC(O)Cn2cnc([N+](=O)[O-])c2)c2c(Cl)cc(Cl)cc2c1=O (racemic),4,16,64,8,64,32,16,16,8,256,32,64,
CCOC(=O)c1cn(CC(O)Cn2c([N+](=O)[O-])cnc2C)c2ccc(F)cc2c1=O (racemic),8,4,128,8,4,16,16,8,8,128,32,64,
CCOC(=O)c1cn(CC(O)Cn2c([N+](=O)[O-])cnc2C)c2c(Cl)cc(Cl)cc2c1=O (racemic),8,8,64,16,32,16,16,16,8,256,128,64,
CCOC(=O)c1cn(CC(O)Cn2cnc([N+](=O)[O-])c2)c2ccc(OC)cc2c1=O (racemic),64,256,512,512,4,4,64,2,32,8,4,16,
CCOC(=O)c1cn(CC(O)Cn2cnc([N+](=O)[O-])c2)c2ccc(F)cc2c1=O (racemic),8,32,32,4,16,32,8,16,32,16,16,32,
